Assay results: ChEMBL document CHEMBL3232844, “Synthesis and structure activity relationships of schweinfurthin indoles” (2014)

Legend:
Assay type in all cases: functional
[1] = system: A498; experiment: Cytotoxicity against human A498 cells
Method in brief: (§1)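 Tested in a 60-cell-line human tumor panel screen; the read-out is growth inhibition, reported as GI50 for each cell line.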

[2] = system: SK-OV-3; experiment: Cytotoxicity against human SKOV3 cells; method in brief: as §1
[3] = system: SF-539; experiment: Cytotoxicity against human SF539 cells; method in brief: as §1
[4] = Cytotoxicity against human NCI-ADR-RES cells; method in brief: as §1
[5] = Cytotoxicity against human OVCAR4 cells; method in brief: as §1
[6] = system: ACHN; experiment: Cytotoxicity against human ACHN cells; method in brief: as §1
[7] = Cytotoxicity against human HCT15 cells; method in brief: as §1
[8] = system: LOX IMVI; experiment: Cytotoxicity against human LOXIMVI cells; method in brief: as §1
[9] = system: HOP-62; experiment: Cytotoxicity against human HOP62 cells; method in brief: as §1
[10] = system: BT-549; experiment: Cytotoxicity against human BT549 cells; method in brief: as §1
[11] = system: T47D; experiment: Cytotoxicity against human T47D cells
Method in brief: (§2)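 Cell line run as part of the 60-cell-line screening panel; growth inhibition was reported as a GI50 for each line.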

[12] = Cytotoxicity against human EKVX cells; method in brief: as §1
[13] = system: A549; experiment: Cytotoxicity against human A549 cells; method in brief: as §1
[14] = system: NCI-H23; experiment: Cytotoxicity against human NCI-H23 cells; method in brief: as §1
[15] = system: HT-29; experiment: Cytotoxicity against human HT-29 cells; method in brief: as §1
[16] = system: MDA-MB-231; experiment: Cytotoxicity against human MDA-MB-231 cells; method in brief: as §1
[17] = system: MOLT-4; experiment: Cytotoxicity against human MOLT4 cells; method in brief: as §1
[18] = Cytotoxicity against human OVCAR3 cells; method in brief: as §1
[19] = Cytotoxicity against human UACC257 cells; method in brief: as §2
[20] = Cytotoxicity against human OVCAR8 cells; method in brief: as §1
[21] = Cytotoxicity against human UO31 cells; method in brief: as §2
[22] = system: U-251; experiment: Cytotoxicity against human U251 cells; method in brief: as §2
[23] = system: SF-295; experiment: Cytotoxicity against human SF295 cells; method in brief: as §1
[24] = system: NCI-H322M; experiment: Cytotoxicity against human NCI-H322M cells; method in brief: as §1
[25] = system: K562; experiment: Cytotoxicity against human K562 cells; method in brief: as §1
[26] = system: SNB-19; experiment: Cytotoxicity against human SNB19 cells; method in brief: as §1
[27] = system: COLO 205; experiment: Cytotoxicity against human COLO205 cells; method in brief: as §1
[28] = system: M14; experiment: Cytotoxicity against human M14 cells; method in brief: as §1
[29] = system: NCI-H226; experiment: Cytotoxicity against human NCI-H226 cells; method in brief: as §1
[30] = system: MDA-MB-468; experiment: Cytotoxicity against human MDA-MB-468 cells; method in brief: as §1
[31] = system: RXF 393; experiment: Cytotoxicity against human RXF393 cells; method in brief: as §1
[32] = system: DU-145; experiment: Cytotoxicity against human DU145 cells; method in brief: as §1
[33] = system: SNB-75; experiment: Cytotoxicity against human SNB75 cells; method in brief: as §2
[34] = system: MCF7; experiment: Cytotoxicity against human MCF7 cells; method in brief: as §1
[35] = system: NCI-H460; experiment: Cytotoxicity against human NCI-H460 cells; method in brief: as §1
[36] = system: CAKI-1; experiment: Cytotoxicity against human Caki1 cells; method in brief: as §1
[37] = system: KM12; experiment: Cytotoxicity against human KM12 cells; method in brief: as §1
[38] = Cytotoxicity against human UACC62 cells; method in brief: as §2
[39] = system: SK-MEL-2; experiment: Cytotoxicity against human SK-MEL-2 cells; method in brief: as §1
[40] = system: SK-MEL-5; experiment: Cytotoxicity against human SK-MEL-5 cells; method in brief: as §1
[41] = system: HCC 2998; experiment: Cytotoxicity against human HCC2998 cells; method in brief: as §1
[42] = system: TK-10; experiment: Cytotoxicity against human TK10 cells; method in brief: as §2
[43] = Cytotoxicity against human OVCAR5 cells; method in brief: as §1
[44] = system: CCRF-CEM; experiment: Cytotoxicity against human CCRF-CEM cells
[45] = read-out: pLC50 (the source's name) (converted)

CC1(C)[C@H](O)CC[C@@]2(C)Oc3c(O)cc(/C=C/c4cc(O)c5cc[nH]c5c4)cc3C[C@H]12
GI50 [1]: 0.427 µM
CC50 [1, 45]: 46.8 µM
TGI ([1]; read-out: pTGI (converted)): 11.7 µM
GI50 [2]: 1.95 µM
LC50 [2]: > 100 µM
TGI ([2]; read-out: pTGI (converted)): 18.6 µM
GI50 [3]: 0.0204 µM
CC50 [3, 45]: 6.17 µM
TGI ([3]; read-out: pTGI (converted)): 0.724 µM
GI50 [4]: 3.24 µM
CC50 [4, 45]: > 100 µM
TGI ([4]; read-out: pTGI (converted)): 31.6 µM
GI50 ([5]; OVCAR-4): 5.01 µM
CC50 ([5]; OVCAR-4, read-out: pLC50 (the source's name) (converted)): 91.2 µM
TGI ([5]; OVCAR-4, read-out: pTGI (converted)): 42.7 µM
GI50 [6]: 2.14 µM
LC50 (concentration killing 50% of cells) [6]: > 100 µM
TGI ([6]; read-out: pTGI (converted)): 30.9 µM
GI50 ([7]; HCT-15): 0.832 µM
CC50 ([7]; HCT-15, read-out: pLC50 (the source's name) (converted)): > 100 µM
TGI ([7]; HCT-15, read-out: pTGI (converted)): 38 µM
GI50 [8]: 0.178 µM
CC50 [8, 45]: 5.62 µM
TGI ([8]; read-out: pTGI (converted)): 1.58 µM
GI50 [9]: 0.631 µM
CC50 [9, 45]: > 100 µM
TGI ([9]; read-out: pTGI (converted)): 7.08 µM
GI50 [10]: 0.0214 µM
CC50 [10, 45]: 57.5 µM
TGI ([10]; read-out: pTGI (converted)): 5.37 µM
GI50 [11]: 7.59 µM
CC50 [11, 45]: 83.2 µM
TGI ([11]; read-out: pTGI (converted)): 27.5 µM
GI50 [12]: 0.794 µM
CC50 [12, 45]: > 100 µM
TGI ([12]; read-out: pTGI (converted)): 16.2 µM
GI50 [13]: 1 µM
CC50 [13, 45]: 55 µM
TGI ([13]; read-out: pTGI (converted)): 8.32 µM
GI50 [14]: 1.32 µM
CC50 [14, 45]: 41.7 µM
TGI ([14]; read-out: pTGI (converted)): 7.59 µM
GI50 [15]: 1.17 µM
CC50 [15, 45]: 45.7 µM
TGI ([15]; read-out: pTGI (converted)): 4.17 µM
GI50 [16]: 1.7 µM
LC50 [16]: > 100 µM
TGI ([16]; read-out: pTGI (converted)): 32.4 µM
GI50 [17]: 0.0437 µM
CC50 [17, 45]: > 100 µM
TGI ([17]; read-out: pTGI (converted)): 0.617 µM
GI50 ([18]; OVCAR-3): 3.47 µM
CC50 ([18]; OVCAR-3, read-out: pLC50 (the source's name) (converted)): 66.1 µM
TGI ([18]; OVCAR-3, read-out: pTGI (converted)): 21.4 µM
GI50 ([19]; UACC-257): 3.8 µM
CC50 ([19]; UACC-257, read-out: pLC50 (the source's name) (converted)): 66.1 µM
TGI ([19]; UACC-257, read-out: pTGI (converted)): 16.2 µM
GI50 ([20]; OVCAR-8): 4.79 µM
CC50 ([20]; OVCAR-8, read-out: pLC50 (the source's name) (converted)): > 100 µM
TGI ([20]; OVCAR-8, read-out: pTGI (converted)): 42.7 µM
GI50 ([21]; UO-31): 0.209 µM
LC50 ([21]; UO-31): > 100 µM
TGI ([21]; UO-31, read-out: pTGI (converted)): 2 µM
GI50 [22]: 0.0891 µM
CC50 [22, 45]: > 100 µM
TGI ([22]; read-out: pTGI (converted)): 20 µM
GI50 ([23]; read-out: GI50): 0.089 µM
GI50 ([23]; read-out: pGI50 (converted)): 0.0891 µM
CC50 [23, 45]: 3.16 µM
TGI ([23]; read-out: pTGI (converted)): 0.427 µM
GI50 [24]: 7.08 µM
CC50 [24, 45]: 95.5 µM
TGI ([24]; read-out: pTGI (converted)): 33.9 µM
GI50 [25]: 0.263 µM
CC50 [25, 45]: > 100 µM
TGI ([25]; read-out: pTGI (converted)): 47.9 µM
GI50 [26]: 1.12 µM
CC50 [26, 45]: > 100 µM
TGI ([26]; read-out: pTGI (converted)): 26.9 µM
GI50 [27]: 2.19 µM
CC50 [27, 45]: 11.7 µM
TGI ([27]; read-out: pTGI (converted)): 4.79 µM
GI50 [28]: 0.138 µM
CC50 [28, 45]: 8.32 µM
TGI ([28]; read-out: pTGI (converted)): 0.646 µM
GI50 [29]: 19.5 µM
CC50 [29, 45]: > 100 µM
TGI ([29]; read-out: pTGI (converted)): 75.9 µM
GI50 [30]: 1.2 µM
LC50 [30]: 36.3 µM
TGI ([30]; read-out: pTGI (converted)): 5.13 µM
GI50 [31]: 0.01 µM
LC50 [31]: 0.389 µM
TGI ([31]; read-out: pTGI (converted)): 0.0246 µM
GI50 [32]: 0.912 µM
LC50 (50% lethal concentration) [32]: 33.1 µM
TGI ([32]; read-out: pTGI (converted)): 6.46 µM
GI50 [33]: 0.01 µM
CC50 [33, 45]: 56.2 µM
TGI ([33]; read-out: pTGI (converted)): 0.851 µM
GI50 [34]: 1.35 µM
LC50 [34]: > 100 µM
TGI ([34]; read-out: pTGI (converted)): 16.2 µM
GI50 [35]: 0.55 µM
CC50 [35, 45]: 6.31 µM
TGI ([35]; read-out: pTGI (converted)): 2.14 µM
GI50 [36]: 0.12 µM
LC50 [36]: 15.1 µM
TGI ([36]; read-out: pTGI (converted)): 0.676 µM
GI50 [37]: 0.447 µM
CC50 [37, 45]: 7.76 µM
TGI ([37]; read-out: pTGI (converted)): 1.95 µM
GI50 ([38]; UACC-62): 0.617 µM
CC50 ([38]; UACC-62, read-out: pLC50 (the source's name) (converted)): 33.9 µM
TGI ([38]; UACC-62, read-out: pTGI (converted)): 6.46 µM
GI50 [39]: 0.759 µM
CC50 [39, 45]: 97.7 µM
TGI ([39]; read-out: pTGI (converted)): 21.4 µM
GI50 [40]: 0.372 µM
CC50 [40, 45]: 3.98 µM
TGI ([40]; read-out: pTGI (converted)): 1.51 µM
GI50 [41]: 3.16 µM
CC50 [41, 45]: 39.8 µM
TGI ([41]; read-out: pTGI (converted)): 14.1 µM
GI50 [42]: 3.55 µM
LC50 [42]: > 100 µM
TGI ([42]; read-out: pTGI (converted)): 34.7 µM
GI50 ([43]; OVCAR-5): 17.8 µM
CC50 ([43]; OVCAR-5, read-out: pLC50 (the source's name) (converted)): 97.7 µM
TGI ([43]; OVCAR-5, read-out: pTGI (converted)): 53.7 µM
GI50 [44]: 0.219 µM
CC50 [44, 45]: > 100 µM
TGI ([44]; read-out: pTGI (converted)): 14.1 µM
